The source made the active and inactive calls. The calls are words filed in the database; no cut-off is given here.
Legend:
[1] = tested on: NCI-H460; assay: Antiproliferative activity against human NCI-H460 cells using 1% DMSO/water compound formulation after 72 hrs by MTT assay; assay type: functional, cell-based; conditions: NCI-H460, 72 h
Procedure, shortened: (§1)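 MTT anti-proliferation on NSCLC lines. Compounds dissolved in DMSO, diluted with water to 1% DMSO, then into growth medium (max 0.032% DMSO on cells); or dissolved in 10% (w/v) 2-HPβCD in water, then diluted (max 0.008% w/w 2-HPβCD in wells; vehicle controls at 0.008%). IC50 = concentration giving 50% loss of viability versus control cells. Cisplatin dissolved in water with stirring.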

[2] = tested on: A549; assay: Antiproliferative activity against human A549 cells using 1% DMSO/water compound formulation after 72 hrs by MTT assay; assay type: functional, cell-based; conditions: A549, 72 h; procedure, shortened: as §1
[3] = tested on: NCI-H460; assay: Induction of apoptosis in human NCI-H460 cells assessed as cell rounding up to 1 hr by Annexin V-FITC/propidium iodide staining based fluorescence microscopic method; assay type: functional
[4] = tested on: NCI-H460; assay: Induction of apoptosis in human NCI-H460 cells assessed as cell shrinkage up to 1 hr by Annexin V-FITC/propidium iodide staining based fluorescence microscopic method; assay type: functional
[5] = tested on: HCC827; assay: Antiproliferative activity against human HCC827 cells using 1% DMSO/water compound formulation after 72 hrs by MTT assay; assay type: functional, cell-based; conditions: HCC827, 72 h; procedure, shortened: as §1
[6] = tested on: NCI-H1975; assay: Antiproliferative activity against human NCI-H1975 cells using 1% DMSO/water compound formulation after 72 hrs by MTT assay; assay type: functional, cell-based; conditions: NCI-H1975, 72 h; procedure, shortened: as §1
[7] = tested on: NCI-H460; assay: Induction of apoptosis in human NCI-H460 cells assessed as cell detachment up to 1 hr by Annexin V-FITC/propidium iodide staining based fluorescence microscopic method; assay type: functional
[8] = tested on: HOP-62; assay: Growth inhibition of human HOP62 cells after 24 hrs by SRB assay; assay type: functional; conditions: HOP-62, 24 h
[9] = tested on: NCI-H23; assay: Growth inhibition of human NCI-H23 cells assessed as cell growth at 10 uM after 24 hrs by SRB assay relative to control; assay type: functional; conditions: NCI-H23, 24 h, read-out: Activity
Procedure, shortened: (§2)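 NCI DTP one-dose screen: cells plated at density set by doubling rate, incubated overnight, then exposed to compound at 10 μM for 24 hours. Growth percentage from protein density at end versus start of experiment, relative to initial cell number.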

[10] = tested on: EKVX; assay: Growth inhibition of human EKVX cells assessed as cell growth at 10 uM after 24 hrs by SRB assay relative to control; assay type: functional; conditions: read-out: Activity; procedure, shortened: as §2
[11] = Solubility of the compound in 10% 2-HPbetaCD/water solution; assay type: physicochemical; conditions: buffer
[12] = tested on: NCI-H322M; assay: Growth inhibition of human NCI-H322M cells assessed as cell growth at 10 uM after 24 hrs by SRB assay relative to control; assay type: functional; conditions: read-out: Activity; procedure, shortened: as §2
[13] = tested on: NCI-H460; assay: Growth inhibition of human NCI-H460 cells assessed as cell growth at 10 uM after 24 hrs by SRB assay relative to control; assay type: functional; conditions: NCI-H460, 24 h, read-out: Activity; procedure, shortened: as §2
[14] = tested on: HOP-62; assay: Growth inhibition of human HOP62 cells assessed as cell growth at 10 uM after 24 hrs by SRB assay relative to control; assay type: functional; conditions: HOP-62, 24 h, read-out: Activity; procedure, shortened: as §2
[15] = tested on: HOP-92; assay: Growth inhibition of human HOP92 cells assessed as cell growth at 10 uM after 24 hrs by SRB assay relative to control; assay type: functional; conditions: HOP-92, 24 h, read-out: Activity; procedure, shortened: as §2
[16] = tested on: HCC827; assay: Antiproliferative activity against human HCC827 cells using 10% 2-HPbetaCD compound formulation after 72 hrs by MTT assay; assay type: functional, cell-based; conditions: HCC827, 72 h; procedure, shortened: as §1
[17] = Aqueous solubility of the compound in water; assay type: physicochemical; conditions: buffer
[18] = tested on: NCI-H226; assay: Growth inhibition of human NCI-H226 cells after 24 hrs by SRB assay; assay type: functional; conditions: NCI-H226, 24 h
[19] = tested on: EKVX; assay: Growth inhibition of human EKVX cells after 24 hrs by SRB assay; assay type: functional
[20] = tested on: NCI-H460; assay: Antiproliferative activity against human NCI-H460 cells using 10% 2-HPbetaCD compound formulation after 72 hrs by MTT assay; assay type: functional, cell-based; conditions: NCI-H460, 72 h; procedure, shortened: as §1
[21] = tested on: A549; assay: Growth inhibition of human A549 cells assessed as cell growth at 10 uM after 24 hrs by SRB assay relative to control; assay type: functional; conditions: A549, 24 h, read-out: Activity; procedure, shortened: as §2
[22] = tested on: A549; assay: Growth inhibition of human A549 cells after 24 hrs by SRB assay; assay type: functional; conditions: A549, 24 h
[23] = tested on: NCI-H460; assay: Growth inhibition of human NCI-H460 cells after 24 hrs by SRB assay; assay type: functional; conditions: NCI-H460, 24 h
[24] = Solubility of the compound in 1% DMSO/water solution; assay type: physicochemical; conditions: buffer
[25] = tested on: NCI-H322M; assay: Growth inhibition of human NCI-H322M cells after 24 hrs by SRB assay; assay type: functional
[26] = tested on: NCI-H522; assay: Growth inhibition of human NCI-H522 cells after 24 hrs by SRB assay; assay type: functional; conditions: NCI-H522, 24 h
[27] = tested on: NCI-H226; assay: Growth inhibition of human NCI-H226 cells assessed as cell growth at 10 uM after 24 hrs by SRB assay relative to control; assay type: functional; conditions: NCI-H226, 24 h, read-out: Activity; procedure, shortened: as §2
[28] = tested on: A549; assay: Antiproliferative activity against human A549 cells using 10% 2-HPbetaCD compound formulation after 72 hrs by MTT assay; assay type: functional, cell-based; conditions: A549, 72 h; procedure, shortened: as §1
[29] = tested on: NCI-H23; assay: Growth inhibition of human NCI-H23 cells after 24 hrs by SRB assay; assay type: functional; conditions: NCI-H23, 24 h; for CC50: read-out: LC50 (the source's name)
[30] = tested on: HOP-92; assay: Growth inhibition of human HOP92 cells after 24 hrs by SRB assay; assay type: functional; conditions: HOP-92, 24 h
[31] = tested on: NCI-H1975; assay: Antiproliferative activity against human NCI-H1975 cells using 10% 2-HPbetaCD compound formulation after 72 hrs by MTT assay; assay type: functional, cell-based; conditions: NCI-H1975, 72 h; procedure, shortened: as §1
[32] = read-out: LC50 (the source's name)

With Clc1c(Cl)[n+](Cc2ccc3ccccc3c2)cn1Cc1ccc2ccccc2c1 the IC50 [1] was 5000 nM, the IC50 [2] was 9000 nM and the Activity [3] was “Active”. The Activity [4] was “Active”, the IC50 [5] was 6000 nM and the IC50 [6] was 5000 nM. For the same compound, the Activity [7] was “Active”.
For CCCc1n(Cc2ccc3ccccc3c2)cc[n+]1Cc1ccc2ccccc2c1.[Br-], the IC50 [1] was 1910 nM, the IC50 [2] was 2930 nM and the GI50 [8] was 1260 nM. It also gave an LC50 [8] of 6190 nM, a TGI [8] of 2800 nM and a growth at 10 µM [9] of -28.2%. The growth at 10 µM [10] was 21.1%, the solubility [11] was > 4400 µg/mL and the growth at 10 µM [12] was 23.2%. The growth at 10 µM [13] was 3.26%, the growth at 10 µM [14] was 5.82% and the IC50 [5] was 1450 nM. The growth at 10 µM [15] was -38.3%, the IC50 [16] was 1250 nM and the solubility [17] was < 500 µg/mL. For the same compound, the GI50 [18] was 1310 nM, the LC50 [18] was > 100000 nM and the TGI [18] was 3920 nM. For the same compound, the GI50 [19] was 1710 nM, the LC50 [19] was 60500 nM and the TGI [19] was 11400 nM. The IC50 [20] was 2130 nM, the growth at 10 µM [21] was 31.6% and the GI50 [22] was 2670 nM. The TGI [22] was 12100 nM, the CC50 [22, 32] was 60300 nM and the GI50 [23] was 1220 nM. For the same compound, the TGI [23] was 3010 nM, the CC50 [23, 32] was 7440 nM and the IC50 [6] was 850 nM. For the same compound, the solubility [24] was “Soluble”, the GI50 [25] was 1960 nM and the LC50 (lethal concentration 50%) [25] was 23800 nM. For the same compound, the TGI [25] was 6000 nM, the GI50 [26] was 378 nM and the TGI [26] was 1680 nM. For the same compound, the CC50 [26, 32] was 4920 nM, the growth at 10 µM [27] was 0.23% and the IC50 [28] was 2810 nM. It also gave a GI50 [29] of 521 nM, a TGI [29] of 2510 nM and a CC50 [29] of 9770 nM. The GI50 [30] was 863 nM, the TGI [30] was 2660 nM and the CC50 [30, 32] was 7580 nM. The IC50 [31] was 630 nM.
Compound CCCCc1n(Cc2ccc3ccccc3c2)cc[n+]1Cc1ccc2ccccc2c1.[Br-] has an IC50 [1] of 2620 nM, an IC50 [2] of 3500 nM and a growth at 10 µM [9] of -23.8%. For the same compound, the growth at 10 µM [10] was 14.4%, the solubility [11] was > 4400 µg/mL and the growth at 10 µM [12] was 23.3%. For the same compound, the growth at 10 µM [13] was -13.1%, the growth at 10 µM [14] was -2.71% and the IC50 [5] was 2640 nM. The growth at 10 µM [15] was -38.2%, the IC50 [16] was 2180 nM and the solubility [17] was < 500 µg/mL. The IC50 [20] was 2430 nM, the growth at 10 µM [21] was 29.8% and the IC50 [6] was 1740 nM. For the same compound, the solubility [24] was “Soluble”, the GI50 [25] was 1380 nM and the TGI [25] was 2750 nM. The growth at 10 µM [27] was -0.47%, the IC50 [28] was 3250 nM and the GI50 [29] was 793 nM. For the same compound, the TGI [29] was 2310 nM, the CC50 [29] was 5850 nM and the IC50 [31] was 1020 nM.
